High-throughput results: PubChem BioAssay, several laboratories
Rows were chosen to be rich in hits. Some 1.9% of all compounds tested hit in one or more screens of this group.
proCasp7 act – activates human procaspase-7, counter-screen for procaspase-3 activators; P55210; recombinant procaspase-7, Ac-DEVD-pNA absorbance 405 nm; D23A/D198A/D206A triple mutant, cannot self-cleave; scale: DMSO 0, 5 µM enzyme 100; activation, % at 8.5 µM; hit rate 0.093% among 330,000; AID 463210;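 active means percent activation above the screen-wide mean plus 3 SD, cut at about 25% in these data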
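System: Procaspase-7 triple mutant (PC-7 D3A); measure: % activation from two-timepoint absorbance difference, scaled to controls; times: 1 h compound preincubation, 2 h substrate cleavage, 25 °C; also added: Ac-DEVD-pNA substrate, 400 µM as added; measured by: Epi-absorbance of released pNA at 405 nm, two timepoints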
Arr AP2 block – inhibitors of human beta-arrestin and AP2 interaction. FITC-arrestin peptide / GST-AP2 beads, flow cytometry; AP2 beta2 appendage carries R879A mutation. inhibition, % at 10 µM. hit rate 0.31% among 340,000;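 active means inhibition above a set limit, near 3 SD of compounds lacking own fluorescence, cut at about 54% in these data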
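Measured by: flow cytometry, FL1 (488/535 nm); Material: AP2 appendage R879A on GSH beads; Evaluation: percent response; Timing: pre-incubation 12 min, peptide binding 1 h, room temperature; Also added: 50 nM FITC-arrestin peptide; Medium: PBS with 0.05% Tween 20 and 0.1% BSA.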
PLC-gamma1 inh – inhibitors of human phospholipase C gamma1; P19174; purified PLC-gamma1, fluorogenic substrate, fluorescence; inhibition, % at 12.2 µM; hit rate 0.84% among 370,000; AID 720700
Target sequence (P19174 whole entry, looked up): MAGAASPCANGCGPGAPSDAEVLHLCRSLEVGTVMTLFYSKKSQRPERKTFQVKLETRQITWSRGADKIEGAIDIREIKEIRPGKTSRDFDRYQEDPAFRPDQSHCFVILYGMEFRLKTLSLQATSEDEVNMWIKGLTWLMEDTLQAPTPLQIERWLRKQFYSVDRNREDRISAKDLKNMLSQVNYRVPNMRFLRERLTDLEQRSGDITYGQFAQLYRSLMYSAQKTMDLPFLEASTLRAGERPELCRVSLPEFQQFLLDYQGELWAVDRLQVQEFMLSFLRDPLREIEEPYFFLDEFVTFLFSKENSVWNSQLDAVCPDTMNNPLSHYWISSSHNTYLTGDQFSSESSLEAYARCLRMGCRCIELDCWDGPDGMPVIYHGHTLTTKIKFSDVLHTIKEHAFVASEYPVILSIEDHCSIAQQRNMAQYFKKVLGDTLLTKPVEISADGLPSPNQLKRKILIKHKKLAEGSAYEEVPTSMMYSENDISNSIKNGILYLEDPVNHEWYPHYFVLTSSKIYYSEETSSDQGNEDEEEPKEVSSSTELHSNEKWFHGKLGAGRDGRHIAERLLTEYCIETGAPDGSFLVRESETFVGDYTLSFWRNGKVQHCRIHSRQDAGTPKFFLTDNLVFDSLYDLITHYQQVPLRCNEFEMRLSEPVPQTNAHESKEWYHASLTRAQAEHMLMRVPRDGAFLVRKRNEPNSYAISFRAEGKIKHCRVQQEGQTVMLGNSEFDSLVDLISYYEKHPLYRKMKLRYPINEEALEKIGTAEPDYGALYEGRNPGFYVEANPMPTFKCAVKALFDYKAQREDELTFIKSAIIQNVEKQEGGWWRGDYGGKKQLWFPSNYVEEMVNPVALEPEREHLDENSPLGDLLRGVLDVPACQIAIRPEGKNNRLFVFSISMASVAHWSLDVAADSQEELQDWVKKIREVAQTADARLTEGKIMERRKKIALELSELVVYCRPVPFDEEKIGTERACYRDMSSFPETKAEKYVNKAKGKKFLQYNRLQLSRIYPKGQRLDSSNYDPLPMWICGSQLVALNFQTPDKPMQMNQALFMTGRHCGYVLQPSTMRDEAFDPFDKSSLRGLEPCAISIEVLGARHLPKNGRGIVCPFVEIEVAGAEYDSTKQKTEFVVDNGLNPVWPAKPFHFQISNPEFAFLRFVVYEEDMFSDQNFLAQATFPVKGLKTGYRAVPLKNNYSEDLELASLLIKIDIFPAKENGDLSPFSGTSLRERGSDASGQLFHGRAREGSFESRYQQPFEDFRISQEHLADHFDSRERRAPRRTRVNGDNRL
HGIII-sPLA2 inh – Blocks human group III sPLA2 activity; Q9NZ20; QFRET BODIPY PC-A2 liposome hydrolysis, fluorescence; inhibition, % at 12.2 µM; hit rate 0.56% among 370,000; AID 743126;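 active means inhibition above mean plus 3 SD of compounds lying within the high and low control bounds, cut at about 19% in these data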
proCasp3 act – activates human procaspase-3; P42574; recombinant procaspase-3 D3A, Ac-DEVD-pNA absorbance 405 nm; activation, % at 8.5 µM; hit rate 0.11% among 330,000;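 active means activation above the mean of all tested compounds plus 3 SD, cut at about 21% in these data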
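Test system: Procaspase-3 D3A mutant; medium: Zinc-free HEPES/NaCl buffer with 0.01% Triton X-100 at pH 7.4; reagent: DEVD-pNA substrate; doses: one concentration, 8.5 µM nominal, 0.8% DMSO; times: 1 h preincubation plus 2 h reaction at 25 °C; signal: Epi-absorbance at 405 nm of released p-nitroaniline, 0 and 120 min; replicates: singlicate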
PLC-beta3 inh – inhibitors of human phospholipase C beta3 | Q01970 | Purified PLC-beta3, fluorogenic substrate, fluorescence | inhibition, % at 12.2 µM | hit rate 0.18% among 370,000 | AID 720704; in the data active means inhibition above about 11%
proCasp7 act trip – counter-screen for procaspase-3 activators: activators of human procaspase-7; activation, % at 8.5 µM; 210 tested, under 10 active; recombinant procaspase-7, Ac-DEVD-pNA absorbance; asp23/198/206-to-Ala mutant, cannot self-cleave; shares compounds with proCasp3 act; AID 488941;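 active means mean activation above a set limit taken from an earlier procaspase-7 screen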
proCasp3 confirm – confirmation of human procaspase-3 activators; shares compounds with proCasp3 act; recombinant PC-3 D3A, Ac-DEVD-pNA absorbance 405 nm; 100% is higher-enzyme control; activation, % at 8.5 µM; hit rate 10% among 210;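 active means mean activation above a set limit carried over from the earlier primary screen, cut at about 22% in these data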
PC3 dual counter – counter-screen: procaspase-3 (human) activation | AID 493114 | shares compounds with proCasp7 act | activation, % at 8.5 µM | recombinant PC-3 D3A, Ac-DEVD-pNA absorbance 405 nm; aspartates 9, 28, 175 changed to alanine; 100% = enzyme control | 290 tested, under 10 active;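 active means mean percent activation across triplicates above a set limit taken from the earlier primary procaspase-3 screen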
PC7 dual conf – procaspase-7 (human) activation, dual activator confirmation | shares compounds with proCasp7 act | recombinant procaspase-7, Ac-DEVD-pNA absorbance 405 nm; D23A/D198A/D206A mutant that cannot self-cleave | activation, % at 8.5 µM | 290 tested, under 10 active | AID 493115;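 active means mean activation above a set limit carried over from the earlier primary screen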
PLCg1 ctr – inhibits human PLC-gamma1 in PLC-beta3 counter-screen. shares compounds with PLC-gamma1 inh. purified PLC-gamma1, fluorogenic substrate, fluorescence. inhibition, % at 12.3 µM. hit rate 3.1% among 3,300. AID 743258
PLCbeta3 conf – confirmation of human PLC-beta3 inhibitors; shares compounds with PLC-gamma1 inh; inhibition, % at 12.3 µM; hit rate 1% among 3,300; purified PLC-beta3, fluorogenic substrate fluorescence; in the data active means inhibition above about 11%
hGIII sPLA2 conf – human GIII-sPLA2 inhibition, confirmation; inhibition, % at 12.2 µM; shares compounds with HGIII-sPLA2 inh; recombinant hGIII-sPLA2, BODIPY PC-A2 QFRET fluorescence; hit rate 34% among 2,000;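 active means mean inhibition across triplicates above the hit cutoff set in the earlier primary screen, cut at about 19% in these data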
535nm interf – counter-screen for HGIII-sPLA2 inhibitors: 535nm fluorescence interference | shares compounds with HGIII-sPLA2 inh | inhibition, % at 12.2 µM | hit rate 8.5% among 2,000 | BODIPY FL product fluorescence interference, QFRET;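 active means average inhibition above the solvent-only control mean plus 3 SD, cut at about 6% in these data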
535nm interf DR – 535nm optical interference dose response, HGIII-sPLA2 counter-screen | 240 tested, under 10 active | shares compounds with HGIII-sPLA2 inh | BODIPY FL product fluorescence interference, cell-free | IC50, µM;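 active means IC50 at or below 10 µM; inactive means IC50 above 10 µM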
Large screens that a line does not name were inactive (follow-up assays come after a bar, where shown). Unless noted, no stated cut-off is given here; in the data, active means inhibition above about 9.5%; inactive means the rest.

Cc1cccc(NC(=O)CN2CCN(CC(=O)Nc3ccc(-c4ccccc4)cc3)CC2)c1C	none
O=C(NCCN1CCOCC1)C(=O)c1c[nH]c2ccccc12	proCasp7 act 30.4 | PC3 dual counter inactive | PC7 dual conf inactive
COc1ccc(NC(=O)CN(C)C(=O)C2CC(=O)N(CCc3ccc(OC)c(OC)c3)C2)cc1 (stereo not drawn)	none (no result: proCasp7 act, proCasp3 act)
COc1cc(OC)c(OC)cc1/C=C1/Cc2ccccc2C1=O	proCasp7 act 27.6 | PC3 dual counter inactive | PC7 dual conf inactive
COc1cccc(NC(=O)CSc2nnc(Cc3ccc(C)cc3)c(=O)n2N)c1	none
CCOc1ccc(-n2c(SCC(=O)Nc3cccc4ccccc34)nnc2-c2ccccc2)cc1	none (no result: proCasp7 act, Arr AP2 block, proCasp3 act)
Cc1ccc(C(=O)N/N=C/C2=Cc3ccccc3OC2C)cc1 (stereo not drawn)	proCasp7 act 33.6 | PC3 dual counter inactive | PC7 dual conf inactive
COC(=O)c1ccc(CNC(=O)[C@@H]2CCCN2S(=O)(=O)c2ccccc2F)cc1	proCasp7 act 26.4 | PC3 dual counter inactive | PC7 dual conf inactive
CC(C)(C)OC(=O)C[C@@H]1C/C=C\C[C@@H](CC(=O)N[C@@H](CO)Cc2ccccc2)C(=O)N2CCC[C@@H]2COC1=O	none (no result: Arr AP2 block)
Fc1ccc(C2CC(c3ccco3)=NN2c2ccccc2)cc1 (stereo not drawn)	proCasp7 act 36.0, proCasp3 act 32.5 | PC3 dual counter inactive | PC7 dual conf inactive
O=C(CSCc1ccc(Cl)cc1)N/N=C/c1ccc(OCC(=O)Nc2ccccc2)cc1	proCasp7 act 28.5 | PC3 dual counter inactive | PC7 dual conf inactive
CCOC(=O)C1=C(COC(=O)CSc2ccc(Br)cc2)NC(=O)NC1C (stereo not drawn)	none
Cc1ccc2c(n1)sc1c(-c3ccccc3)c(C#N)c(N)nc12	proCasp7 act 44.1, proCasp3 act 79.0 | PC3 dual counter inactive | PC7 dual conf inactive
CCCCCCCCN1C(=O)[C@@H](CC(=O)NCc2ccccc2)C[C@@]2(C(=O)OC)C1=C[C@H](C(C)C)O[C@@H]2C1CC1	none (no result: proCasp7 act, Arr AP2 block, proCasp3 act)
O=C(CCC(=O)N(CC(=O)NC1CCCC1)Cc1ccccc1)Nc1nccs1	proCasp7 act 101.3 | PC3 dual counter inactive | PC7 dual conf inactive
Cc1cc(C)c(C#N)c(SCC(=O)Nc2nonc2N)n1	none
COc1ccc2nc(Nc3nc4cc5c(cc4s3)OCO5)sc2c1	HGIII-sPLA2 inh 23.2, proCasp3 act 68.9 | proCasp7 act trip inactive | proCasp3 confirm inactive | hGIII sPLA2 conf 36.7 | 535nm interf inactive | 535nm interf DR inactive
CCC/C(O)=C1\C(=O)CCCC1=NCCc1ccc(OCC)c(OCC)c1	none
COc1ccc(C(=O)N/N=C/c2ccc(N(C)c3ccccc3)cc2)cc1	proCasp7 act 43.6, proCasp3 act 41.0 | PC3 dual counter inactive | PC7 dual conf inactive
O=C(CSc1nnnn1-c1ccccc1)Nc1ccc(Cl)cc1	PLC-gamma1 inh 14.3, proCasp3 act 27.2 | proCasp7 act trip inactive | proCasp3 confirm inactive | PLCg1 ctr inactive | PLCbeta3 conf inactive
Cc1ccccc1Cn1ccc(NC(=O)c2cc3nc(-c4ccco4)cc(C(F)(F)F)n3n2)n1	proCasp7 act 48.0 | PC3 dual counter inactive | PC7 dual conf inactive
CC(=O)C1=C(C)Nc2ncnn2C1c1ccc(O)cc1 (stereo not drawn)	none
N#CC(C#N)=c1ccc2c(c1)N1C3=C(CCCC3)CC3CCCCC31N=2 (stereo not drawn)	none
CCc1ccc(-n2nc3cc(C)c(N)cc3n2)cc1	proCasp7 act 27.9, proCasp3 act 34.8 | PC3 dual counter inactive | PC7 dual conf inactive
CCOc1ccc(N2C(=O)CC(Cc3ccc(Br)cc3)C2=O)cc1 (stereo not drawn)	proCasp7 act 80.9 | PC3 dual counter inactive | PC7 dual conf inactive
Fc1cccc(-c2cc3nc(-c4ccccc4)cc(N4CCC5(CC4)OCCO5)n3n2)c1	proCasp7 act 29.9, proCasp3 act 21.6 | PC3 dual counter inactive | PC7 dual conf inactive
Cn1c2ccccc2c(=O)c2cc(C#Cc3ccsc3)ccc21	proCasp7 act 39.7, proCasp3 act 38.5 | PC3 dual counter inactive | PC7 dual conf inactive
COc1ccc(S(=O)(=O)Nc2ccccc2C)cc1	none
CCOC(=O)C1=C(COC(=O)CSc2ccc(C)cc2C)NC(=O)NC1C (stereo not drawn)	none (no result: proCasp7 act, proCasp3 act)
O=c1[nH]ncc(N/N=C\c2cccnc2)c1Cl	none
Cc1cccc2cc3c(NC(=O)C(C)(C)C)nn(CC(C)C)c3nc12	proCasp7 act 35.3, proCasp3 act 36.3 | PC3 dual counter inactive | PC7 dual conf inactive
C[C@@H]1CN([C@H](C)CO)C(=O)Cc2cc(NC(=O)Nc3ccccc3)ccc2O[C@@H]1CN(C)Cc1ccc2c(c1)OCO2	none
